Entries after “also recorded” stand apart in the source; their conditions may differ.
Assays:
[1] = tested on: allergic rhinitis; details: delivered intranasally; ref [31]; cited from earlier work
[2] = tested on: peripheral T-cell lymphoma cells; details: cells with elevated Syk Y525/Y526 phosphorylation; ref [8]; cited from earlier work
[3] = tested on: kinases; details: binding affinity for kinases; ref [30]; cited from earlier work
[4] = target: T1, Syk (Homo sapiens, UniProt P43405); test: Western blot of Syk tyrosine phosphorylation in inhibitor-treated DG75 cells; assay type: cell-based; details: anti-IgM 5 μg/mL + H2O2 1 mM
[5] = tested on: Syk Y525/526; test: Western blot of Syk Y525/526 phosphorylation in primary splenic B cells; assay type: cell-based; details: mouse primary splenic B cells, anti-IgM F(ab′)2
Method in brief: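 Mouse splenic B cells enriched by panning, at 5 × 10^6 cells/mL, pre-treated with tyrosine kinase inhibitor or DMSO vehicle. SAStide biosensor peptide (25 μM) added 15 min before anti-IgM F(ab′)2 (5 μg/mL); harvested 0, 5, 10, 15 min after. Immunoblot: 5% goat serum block 1 h; primary antibodies 1:1,000, 1 h at room temperature; HRP secondary, ECL detection.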

[6] = tested on: non-Hodgkins lymphomas; details: ongoing trial, very small cohort; ref [29]; cited from earlier work
[7] = tested on: rheumatoid arthritis; details: vs placebo; ref [32]; cited from earlier work
[8] = tested on: DG75 cells; test: Cell toxicity in DG75 cells; assay type: cell-based; details: high concentrations, in the presence of BCR activation and oxidative stress; loss of tubulin and Syk immunoblot signal
[9] = target: Syk-EGFP (Mus musculus, UniProt P48025); test: In vitro kinase assay, immobilized Syk-EGFP, ELISA-based fluorescence detection; assay type: biochemical; details: for rate of phosphorylation compared with other substrates: Syk-EGFP 6 nM, each substrate 4 μM, 5 mM MnCl2, HEPES pH 7.2 (Fig. 2b)
Syk-EGFP, sequence (P48025 whole entry): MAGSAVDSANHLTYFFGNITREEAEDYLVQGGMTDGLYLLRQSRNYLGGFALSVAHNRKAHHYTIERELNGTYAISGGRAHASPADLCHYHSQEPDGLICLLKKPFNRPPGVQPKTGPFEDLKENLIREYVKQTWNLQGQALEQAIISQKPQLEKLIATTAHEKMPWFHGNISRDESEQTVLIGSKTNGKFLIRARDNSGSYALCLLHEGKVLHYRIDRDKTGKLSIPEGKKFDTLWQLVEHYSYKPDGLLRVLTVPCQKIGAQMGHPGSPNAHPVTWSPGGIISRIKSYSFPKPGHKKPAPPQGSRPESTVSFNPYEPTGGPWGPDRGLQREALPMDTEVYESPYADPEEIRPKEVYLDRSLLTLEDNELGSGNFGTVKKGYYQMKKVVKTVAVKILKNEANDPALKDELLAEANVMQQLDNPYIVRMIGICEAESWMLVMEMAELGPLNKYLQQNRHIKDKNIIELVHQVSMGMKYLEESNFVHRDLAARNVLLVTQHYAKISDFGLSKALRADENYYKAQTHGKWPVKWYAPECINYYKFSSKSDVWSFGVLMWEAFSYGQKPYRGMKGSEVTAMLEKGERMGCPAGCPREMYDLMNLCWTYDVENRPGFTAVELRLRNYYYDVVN
Method in brief: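 Syk-EGFP immunoprecipitated from lysates of DT40 chicken B cells on anti-GFP beads. Bead-bound kinase (6 nM in the 4 μM substrate comparison) was mixed with peptide (4 μM, or a concentration range) in 500 μM ATP, 5 mM MnCl2, HEPES pH 7.2. Timed aliquots were EDTA-quenched. Neutravidin-captured peptide was probed with 4G10 anti-phosphotyrosine and HRP secondary, then read by Amplex Red (ex 532/em 590 nm). Initial velocities were fitted to a sigmoidal curve; three replicates.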

[10] = target: T1, Syk; details: cited from earlier work
[11] = tested on: acute myelogenous leukemia; details: ref [34]; cited from earlier work
[12] = 500 μM ATP, average of three replicate experiments
[13] = different enzyme preparation and ATP concentration from this paper, ref [13b]

Oc1cccc(Nc2ncc(F)c(Nc3cccc(O)c3)n2)c1 [R112]
relief of allergic rhinitis symptoms [1]: effective for relieving allergic rhinitis symptoms

COc1cc(Nc2ncc(F)c(Nc3ccc4c(n3)NC(=O)C(C)(C)O4)n2)cc(OC)c1OC [R406]
apoptosis and proliferation [2]: induces apoptosis and blocks proliferation | kinase selectivity [3]: one of the least selective kinase inhibitors evaluated

Cc1nc(Nc2ncc(C(=O)Nc3c(C)cccc3Cl)s2)cc(N2CCN(CCO)CC2)n1 [dasatinib]
level of Syk tyrosine phosphorylation (Western blot) [4]: reduction in the level of Syk tyrosine phosphorylation | Y525/526 phosphorylation in the presence of inhibitor (Western blot) [5]: Y525/526 remained phosphorylated

COc1cc(Nc2ncc(F)c(Nc3ccc4c(n3)N(COP(=O)(O)O)C(=O)C(C)(C)O4)n2)cc(OC)c1OC [fostamatinib]
response by lymphoma subtype [6]: slightly better response in chronic lymphocytic leukemia than the other types | response rates [6]: response rates were low overall | benefit in rheumatoid arthritis, patients receiving methotrexate [7]: significant benefit (over placebo)

Oc1cc(O)cc(/C=C/c2ccc(O)c(O)c2)c1 [piceatannol, 3,4,3′,5′-tetrahydroxy-trans-stilbene]
level of Syk tyrosine phosphorylation (Western blot) [4]: reduction in the level of Syk tyrosine phosphorylation | Y525/526 phosphorylation in the presence of inhibitor (Western blot) [5]: Y525/526 remained phosphorylated | toxicity to DG75 cells [8]: toxic to DG75 cells

GGDEEDYEEPDEPGGKbGG [SAStide]
Vmax ([9]; SAStide at a range of concentrations, immunoprecipitated Syk-EGFP, 500 μM ATP, 5 mM MnCl2, HEPES pH 7.2, sigmoidal fit, three replicate experiments): 11 ± 1 pmol/min | rate of phosphorylation compared with other substrates [9, 12]: phosphorylated more rapidly than the previously reported Syktide sequence, but not as rapidly as the phage display-derived sequence; also recorded: phosphorylated more efficiently than the parent Syktide | substrate inhibition ([9]; concentrations up to 100 μM, immunoprecipitated Syk-EGFP): no substrate inhibition at concentrations up to 100 μM | Km ([9]; read-out: Khalf (substrate concentration at half of Vmax in a sigmoidal curve, analogous to Km), SAStide at a range of concentrations, immunoprecipitated Syk-EGFP, 500 μM ATP, 5 mM MnCl2, HEPES pH 7.2, sigmoidal fit, average of three replicate experiments): 86 ± 10 µM

GGEDDEYEEVGGKbGG [Syktide]
Km [10, 13]: 3 µM | kcat [10, 13]: 1.04 s⁻¹

GGEDPDYEWPSAGGKbGG [Phage]
rate of phosphorylation compared with other substrates [9, 12]: more efficiently phosphorylated | substrate inhibition at higher concentrations ([10]; phage display peptide, Syk, ref [13d]): greater than 20 μM

gemtuzumab ozogamicin: therapeutic antibody conjugated to a toxin
response in relation to lower Syk expression [11]: lack of response

— PMC3545090 (Biochemistry, 2012)
